Reference: ChEMBL document CHEMBL1122663, “Oligonucleotide structural parameters that influence binding of 5'-O-triphosphoadenylyl-(2'----5')-adenylyl-(2'----5')-adenosine to the 5'-O-triphosphoadenylyl-(2'----5')-adenylyl-(2'----5')-adenosine dependent endoribonuclease: chain length, phosphorylation state, and heterocyclic base” (J Med Chem, 1984)

Assays:
[1] = target: T1, 2-5A-dependent ribonuclease (Mus musculus) (UniProt Q05921); experiment: Molar concentration required to displace 50% of the radiolabeled probe from 2-5A (Adenosine dependent endoribonuclease) in endonuclease-nitrocellulose complex
T1 sequence (whole entry): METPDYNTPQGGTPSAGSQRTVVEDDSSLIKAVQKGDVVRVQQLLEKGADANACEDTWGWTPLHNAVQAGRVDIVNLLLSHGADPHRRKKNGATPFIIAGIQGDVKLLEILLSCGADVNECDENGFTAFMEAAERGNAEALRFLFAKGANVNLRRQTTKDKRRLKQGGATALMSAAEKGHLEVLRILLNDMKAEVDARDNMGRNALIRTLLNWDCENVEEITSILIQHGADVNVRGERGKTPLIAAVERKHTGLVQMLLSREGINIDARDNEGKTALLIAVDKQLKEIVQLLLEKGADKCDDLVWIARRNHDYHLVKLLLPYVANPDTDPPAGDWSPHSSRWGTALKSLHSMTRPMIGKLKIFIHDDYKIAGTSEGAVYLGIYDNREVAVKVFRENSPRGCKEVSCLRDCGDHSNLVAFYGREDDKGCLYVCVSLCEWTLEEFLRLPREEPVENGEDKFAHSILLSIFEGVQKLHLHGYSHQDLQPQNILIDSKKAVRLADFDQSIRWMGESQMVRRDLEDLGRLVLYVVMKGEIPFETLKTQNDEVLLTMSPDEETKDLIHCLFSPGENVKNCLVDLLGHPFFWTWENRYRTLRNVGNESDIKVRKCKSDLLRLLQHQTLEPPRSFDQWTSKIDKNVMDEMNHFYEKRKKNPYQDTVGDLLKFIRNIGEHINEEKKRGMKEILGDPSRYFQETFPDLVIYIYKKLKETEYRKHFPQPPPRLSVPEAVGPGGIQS
How it was run: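 Radiobinding assay of Knight et al. on the 2-5A-dependent endoribonuclease from mouse L cells. Oligomer is added against the radiolabeled probe ppp5'A2'p5'A2'p5'A2'p5'A3'[³²P]p5'C3'p. The value is the oligomer concentration that prevents 50% of the added probe from binding the endonuclease.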

[2] = target: T1, 2-5A-dependent ribonuclease (Mus musculus); experiment: Molar concentration needed to give 50% prevention of 2-5A (Adenosine dependent endoribonuclease)

Row | Concentration [1] | Concentration [2] | SMILES
1 | 5e-10 | – | Nc1ncnc2c1ncn2[C@@H]1O[C@H](COP(=O)(O)O[C@@H]2[C@H](O)[C@@H](COP(=O)(O)O[C@@H]3[C@H](O)[C@@H](COP(=O)(O)OP(=O)(O)OP(=O)(O)O)O[C@H]3n3cnc4c(N)ncnc43)O[C@H]2n2cnc3c(N)ncnc32)[C@@H](O)[C@H]1O
2 | 8e-07 | > 0.0001 | Nc1ncnc2c1ncn2[C@@H]1O[C@H](COP(=O)(O)O[C@@H]2[C@H](O)[C@@H](COP(=O)(O)O[C@@H]3[C@H](O)[C@@H](CO)O[C@H]3n3cnc4c(N)ncnc43)O[C@H]2n2cnc3c(N)ncnc32)[C@@H](O)[C@H]1O
3 | 9e-10 | 5e-07 | Nc1ncnc2c1ncn2C1O[C@H](COP(=O)(O)O[C@H]2C(n3cnc4c(N)ncnc43)O[C@H](COP(=O)(O)O[C@H]3C(n4cnc5c(N)ncnc54)O[C@H](COP(=O)(O)O[C@H]4C(n5cnc6c(N)ncnc65)O[C@H](COP(=O)(O)O[C@H]5C(n6cnc7c(N)ncnc76)O[C@H](COP(=O)(O)O)[C@H]5O)[C@H]4O)[C@H]3O)[C@H]2O)[C@@H](O)[C@H]1O (some centres undefined)
4 | 1.1e-06 | > 0.0001 | O=c1ccn(C2O[C@H](COP(=O)(O)O[C@H]3C(n4ccc(=O)[nH]c4=O)O[C@H](COP(=O)(O)O[C@H]4C(n5ccc(=O)[nH]c5=O)O[C@H](COP(=O)(O)O)[C@H]4O)[C@H]3O)[C@@H](O)[C@H]2O)c(=O)[nH]1 (some centres undefined)
5 | 4e-06 | – | Nc1ncnc2c1ncn2[C@@H]1O[C@H](COP(=O)(O)O[C@@H]2[C@H](O)[C@@H](COP(=O)(O)O)O[C@H]2n2cnc3c(N)ncnc32)[C@@H](OP(=O)(O)O)[C@H]1O
6 | – | > 0.001 | Nc1ncnc2c1ncn2C1OC(CO)C(O)C1OP(=O)(O)OC[C@H]1OC(n2cnc3c(N)ncnc32)[C@H](O)[C@@H]1O (some centres undefined)
7 | 8e-10 | 1e-06 | Nc1ncnc2c1ncn2[C@@H]1O[C@H](COP(=O)(O)O[C@@H]2[C@H](O)[C@@H](COP(=O)(O)O[C@@H]3[C@H](O)[C@@H](COP(=O)(O)O)O[C@H]3n3cnc4c(N)ncnc43)O[C@H]2n2cnc3c(N)ncnc32)[C@@H](O)[C@H]1O (stereo in doubt; 2)
8 | 2.2e-08 | 1e-05 | Nc1ncnc2c1ncn2[C@@H]1O[C@H](COP(=O)(O)O[C@@H]2[C@H](O)[C@@H](COP(=O)(O)O[C@@H]3[C@H](O)[C@@H](COP(=O)(O)O[C@@H]4[C@H](O)[C@@H](CO)O[C@H]4n4cnc5c(N)ncnc54)O[C@H]3n3cnc4c(N)ncnc43)O[C@H]2n2cnc3c(N)ncnc32)[C@@H](O)[C@H]1O
9 | 7e-10 | 1e-06 | Nc1ncnc2c1ncn2[C@@H]1O[C@H](COP(=O)(O)O[C@@H]2[C@H](O)[C@@H](COP(=O)(O)O[C@@H]3[C@H](O)[C@@H](COP(=O)(O)O[C@@H]4[C@H](O)[C@@H](COP(=O)(O)O)O[C@H]4n4cnc5c(N)ncnc54)O[C@H]3n3cnc4c(N)ncnc43)O[C@H]2n2cnc3c(N)ncnc32)[C@@H](O)[C@H]1O
10 | 1.3e-08 | 7e-06 | Nc1ncnc2c1ncn2C1O[C@H](COP(=O)(O)O[C@H]2C(n3cnc4c(N)ncnc43)O[C@H](COP(=O)(O)O[C@H]3C(n4cnc5c(N)ncnc54)O[C@H](COP(=O)(O)O[C@H]4C(n5cnc6c(N)ncnc65)O[C@H](COP(=O)(O)O[C@H]5C(n6cnc7c(N)ncnc76)O[C@H](CO)[C@H]5O)[C@H]4O)[C@H]3O)[C@H]2O)[C@@H](O)[C@H]1O (some centres undefined)
11 | 1.3e-08 | – | Nc1ncnc2c1ncn2C1O[C@H](COP(=O)(O)O[C@H]2C(n3cnc4c(N)ncnc43)O[C@H](COP(=O)(O)O[C@H]3C(n4cnc5c(N)ncnc54)O[C@H](COP(=O)(O)O[C@H]4C(n5cnc6c(N)ncnc65)O[C@H](COP(=O)(O)O[C@H]5C(n6cnc7c(N)ncnc76)O[C@H](COP(=O)(O)O[C@H]6C(n7cnc8c(N)ncnc87)O[C@H](CO)[C@H]6O)[C@H]5O)[C@H]4O)[C@H]3O)[C@H]2O)[C@@H](O)[C@H]1O (some centres undefined)
12 | 3.3e-06 | > 0.0001 | Nc1ccn(C2O[C@H](COP(=O)(O)O[C@H]3C(n4ccc(N)nc4=O)O[C@H](COP(=O)(O)O[C@H]4C(n5ccc(N)nc5=O)O[C@H](COP(=O)(O)O)[C@H]4O)[C@H]3O)[C@@H](O)[C@H]2O)c(=O)n1 (some centres undefined)
13 | 1e-09 | – | Nc1ncnc2c1ncn2C1O[C@H](COP(=O)(O)O[C@H]2C(n3cnc4c(N)ncnc43)O[C@H](COP(=O)(O)O[C@H]3C(n4cnc5c(N)ncnc54)O[C@H](COP(=O)(O)O[C@H]4C(n5cnc6c(N)ncnc65)O[C@H](COP(=O)(O)O[C@H]5C(n6cnc7c(N)ncnc76)O[C@H](COP(=O)(O)O[C@H]6C(n7cnc8c(N)ncnc87)O[C@H](COP(=O)(O)O)[C@H]6O)[C@H]5O)[C@H]4O)[C@H]3O)[C@H]2O)[C@@H](O)[C@H]1O (some centres undefined)
14 | 2.6e-07 | > 0.00013 | O=P(O)(O)OP(=O)(O)OP(=O)(O)OCC1OC(n2cnc3c(O)ncnc32)C(OP(=O)(O)OCC2OC(n3cnc4c(O)ncnc43)C(OP(=O)(O)OC[C@H]3OC(n4cnc5c(O)ncnc54)[C@H](O)[C@@H]3O)C2O)C1O (some centres undefined)
15 | 2e-09 | – | Nc1ncnc2c1ncn2[C@@H]1O[C@H](COP(=O)(O)O[C@@H]2[C@H](O)[C@@H](COP(=O)(O)O[C@@H]3[C@H](O)[C@@H](COP(=O)(O)O)O[C@H]3n3cnc4c(N)ncnc43)O[C@H]2n2cnc3c(N)ncnc32)[C@@H](O)[C@H]1O (stereo in doubt; 11)
16 | 3.3e-06 | > 0.0001 | O=P(O)(O)OC[C@H]1OC(n2cnc3c(O)ncnc32)[C@H](OP(=O)(O)OC[C@H]2OC(n3cnc4c(O)ncnc43)[C@H](OP(=O)(O)OC[C@H]3OC(n4cnc5c(O)ncnc54)[C@H](O)[C@@H]3O)[C@@H]2O)[C@@H]1O (some centres undefined)
17 | 2e-05 | > 0.0002 | Nc1ncnc2c1ncn2C1O[C@H](COP(=O)(O)O[C@H]2C(n3cnc4c(N)ncnc43)O[C@H](COP(=O)(O)O)[C@H]2O)[C@@H](O)[C@H]1O (some centres undefined)
18 | 4e-07 | – | Nc1ncnc2c1ncn2[C@@H]1O[C@H](COP(=O)(O)O[C@@H]2[C@H](O)[C@@H](COP(=O)(O)O)O[C@H]2n2cnc3c(N)ncnc32)[C@@H](O)[C@H]1OP(=O)(O)O
